Measured values from PMC11225362 (iScience, 2024).
Where “and” joins values, the source holds several entries; their conditions need not be identical. Identical values can stand only once. Entries after “also recorded” stand apart in the source; their conditions may differ.

Tests used:
[1] = molecular target: human constitutive 20S proteasome (Homo sapiens, UniProt P25787+P60900); experiment: Fluorogenic small peptide assay with purified 20S proteasome; format: biochemical; conditions: for EC200 (concentration at which degradation rate is enhanced 2-fold, 200%): equimolar mixture of Suc-LLVY-AMC, Z-LLE-AMC, Boc-LRR-AMC, mean ± SD, n = 3
Outline: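 Human constitutive 20S proteasome (0.5 nM) in 38 mM Tris, 100 mM NaCl, pH 7.8 was preincubated 20 min at 37°C with test compound (3.75–30 μM, or 9 points 0.16–30 μM) in DMSO (2% final). Suc-LLVY-, Z-LLE- and Boc-LRR-AMC were added at 6.67 μM final each. AMC release (380/460 nm) was read at 37°C for 1 h. Hydrolysis rate was expressed relative to vehicle, and EC200 was taken as the 2-fold-rate concentration.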

[2] = tested on: A53T α-synuclein in HEK-293T cells; experiment: A53T α-synuclein levels in transfected HEK-293T cells; format: cell-based; conditions: for A53T α-synuclein remaining: vs DMSO; for α-synuclein remaining: 0.75 μM, A53T α-synuclein
[3] = tested on: ubiquitin in HEK-293T cells; experiment: Ubiquitin levels in unmodified HEK-293T cells; format: cell-based; conditions: for levels of ubiquitin: 10 μM
Outline: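 Untransfected HEK-293T cells were treated with 10 μM test compound, DMSO vehicle, or 100 nM bortezomib. Ubiquitin levels were visualized and quantified by immunoblotting relative to vehicle.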

p25α in PC12 cells = experiment: p25α levels in PC12 cells; format: cell-based, rat; conditions: 10 μM
purified 20S proteasome [4] = molecular target: T1, purified 20S proteasome (Homo sapiens, UniProt P25787+P60900); experiment: Purified p25α digestion with 20S proteasome; format: biochemical; conditions: 10 μM compound; 7.5 nM 20S, 500 nM p25α, 3 h
Outline: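 20S proteasome (7.5 nM final) in 120 mM NaCl, 50 mM Tris, 0.1% β-mercaptoethanol, pH 7.2 was exposed to 10 μM test compound or DMSO for 30 min at 37°C. Purified p25α was pretreated with 100 μM DTE for 30 min at room temperature, then added at 500 nM final for 3 h. GAPDH (0.5 μM) was the loading control. Samples were boiled in SDS buffer and immunoblotted.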

[5] = tested on: proteasome activity in PC12 cells; format: cell-based, rat; conditions: 3 μM, 72 h; co-transfected PC12; untreated model 8%
Outline: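 PC12 cells (RPMI 1640 with 5% FBS and 10% horse serum) were strained and plated at 2,500 cells/well in 384-well plates. Cells were co-transfected with 0.5 μg A53T α-synuclein and 0.1 μg p25α plasmids for 24 h. They were then treated with 3 μM test compound or DMSO (0.03% final) for 72 h. Proteasome Glo reagent was added and luminescence recorded.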

p25α in HEK-293T cells = experiment: p25α levels in transfected HEK-293T cells; format: cell-based; conditions: 10 μM, 16 h
Outline: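 HEK-293T cells were transiently transfected with TPPP/p25α and A53T α-synuclein plasmids, and protein was expressed for 48 h. Cells were then treated 16 h with 10 μM test compound, DMSO, or 30 nM bortezomib as control. p25α was quantified by immunoblot in triplicate.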

[6] = tested on: A53T α-synuclein in HEK-293T cells; experiment: A53T α-synuclein levels in HEK-293T cells pre-treated with Bafilomycin A1; format: cell-based; conditions: 10 μM after 1 h pre-treatment with 500 nM Bafilomycin A1, HEK-293T
Outline: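 HEK-293T cells transiently expressing A53T α-synuclein (48 h expression) were pretreated with 500 nM bafilomycin A1 and exposed to 10 μM test compound. α-Synuclein levels were then determined by SDS-PAGE immunoblotting with anti-α-synuclein (1:1333).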

purified 20S proteasome [7] = molecular target: T1, purified 20S proteasome; experiment: Purified α-synuclein digestion with 20S proteasome; format: biochemical; conditions: 10 nM 20S, 300 nM α-synuclein, 3.5 h, 37°C
Outline: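 Purified human 20S proteasome (10 nM final) in 50 mM HEPES, 5 mM DTT, pH 7.2 was preincubated 45 min at 37°C with test compound in DMSO or DMSO alone. Purified α-synuclein (300 nM final) was added, and digestion ran 3.5 h at 37°C. GAPDH (0.5 μM) served as loading control. Samples were boiled 15 min in SDS buffer and immunoblotted with anti-α-synuclein (1:1333).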

PC12 cells = format: cell-based, rat; conditions: 3 μM, 72 h; co-transfected PC12; untreated model 25%

With `O=C(Cn1c2ccccc2c2ccncc21)N(c1ccc(F)cc1)c1ccc(F)cc1` [Compound 6, N,N-bis(4-fluorophenyl)-2-(9H-pyrido[3,4-b]indol-9-yl)acetamide] the “EC200 (concentration at which degradation rate is enhanced 2-fold, 200%)” value [1] was 2.0 µM.

For `O=C(CCn1ccc2ccccc21)N(c1ccc(F)cc1)c1ccc(F)cc1` [Compound 7, N,N-bis(4-fluorophenyl)-3-(1H-indol-1-yl)propanamide], the “EC200 (concentration at which degradation rate is enhanced 2-fold, 200%)” value [1] was 7.5 µM.

`O=C(Cn1c(=O)oc2ccccc21)N(c1ccc(F)cc1)c1ccc(F)cc1` [Compound 14, N,N-bis(4-fluorophenyl)-2-(2-oxobenzo[d]oxazol-3(2H)-yl)acetamide] was tested, and the “A53T α-synuclein remaining” value ([2]; 15 μM, 16 h) was “no significant effect on degradation; also recorded: no impact on the levels of A53T α-synuclein” and the “20S proteasome activation (in words)” value ([1]; fluorogenic peptide assay) was “abrogated all 20S proteasome activity”.

In the case of `O=C(Cn1c2ccccc2c2ccccc21)N(c1ccc(F)cc1)c1ccc(F)cc1` [Compound 2, 2-(9H-carbazol-9-yl)-N,N-bis(4-fluorophenyl)acetamide], the “EC200 (concentration at which degradation rate is enhanced 2-fold, 200%)” value [1] is reported as 3.8 µM.

`CC(C)C[C@H](NC(=O)[C@H](Cc1ccccc1)NC(=O)c1cnccn1)B(O)O` [BTZ, Bortezomib, reference compound] was tested, and the “increase of A53T α-synuclein levels” value ([2]; 30 nM, 16 h) was 148% and 135% and the “ubiquitin as compared to the vehicle” value ([3]; 100 nM) was 298%.

With `O=C(CN1CCOc2ccccc21)N(c1ccc(F)cc1)c1ccc(F)cc1` [Compound 12, 2-(2,3-dihydro-4H-benzo[b][1,4]oxazin-4-yl)-N,N-bis(4-fluorophenyl)acetamide] the “EC200 (concentration at which degradation rate is enhanced 2-fold, 200%)” value [1] was 8.0 µM.

`O=C(CCn1c(=O)oc2ccccc21)N(c1ccc(F)cc1)c1ccc(F)cc1` [Compound 13, N,N-bis(4-fluorophenyl)-3-(2-oxobenzo[d]oxazol-3(2H)-yl)propanamide] was tested, and the “EC200 (concentration at which degradation rate is enhanced 2-fold, 200%)” value [1] was 1.3 µM.

With “3-(2,3-dihydro-4H-benzo[b][1,4]oxazin-4-yl)-N,N-bis(4-fluorophenyl)propenamide [Compound 11]” the “EC200 (concentration at which degradation rate is enhanced 2-fold, 200%)” value [1] was 9.0 µM.

In the case of `O=C(Cn1ccc2ccccc21)N(c1ccc(F)cc1)c1ccc(F)cc1` [Compound 8, N,N-bis(4-fluorophenyl)-2-(1H-indol-1-yl)acetamide], the “EC200 (concentration at which degradation rate is enhanced 2-fold, 200%)” value [1] is reported as 7.5 µM.

In the case of `O=C(CCn1c2ccccc2c2ccncc21)N(c1ccc(F)cc1)c1ccc(F)cc1` [Compound 5, N,N-bis(4-fluorophenyl)-3-(9H-pyrido[3,4-b]indol-9-yl)propanamide], the “EC200 (concentration at which degradation rate is enhanced 2-fold, 200%)” value [1] is reported as 3.8 µM.

“N,N-bis(4-fluorophenyl)-2-(2-methyl-9H-carbazol-9-yl)acetamide [Compound 4]” was tested, and the p25α remaining (p25α in PC12 cells) was 67%, the α-synuclein remaining [2] was 72% and the “A53T α-synuclein remaining” value ([2]; 5 μM, 16 h) was 30%. The “A53T α-synuclein remaining” value ([2]; 10 μM, 16 h) was 14%, the “A53T α-synuclein remaining” value ([2]; 15 μM, 16 h) was 11% and the “p25α remaining compared to DMSO treated samples” value (purified 20S proteasome [4]) was 28%. The proteasome activity remaining [5] was 34%, the “reduction of p25α” value (p25α in HEK-293T cells) was “non-significant” and the “EC200 (concentration at which degradation rate is enhanced 2-fold, 200%)” value [1] was 1.2 µM. The “A53T α-synuclein remaining” value [6] was 28%, the α-synuclein remaining (purified 20S proteasome [7]; 5 μM compound) was 58% and the α-synuclein remaining (purified 20S proteasome [7]; 15 μM compound) was 33%. For the same compound, the levels of ubiquitin [3] was “didn’t impact the levels of ubiquitin significantly” and the cell viability (PC12 cells) was 75%.

For `O=C(Cn1ccc2ccc(Cl)cc21)N(c1ccc(F)cc1)c1ccc(F)cc1` [Compound 10, 2-(6-chloro-1H-indol-1-yl)-N,N-bis(4-fluorophenyl)acetamide], the “EC200 (concentration at which degradation rate is enhanced 2-fold, 200%)” value [1] was 1.6 µM.

For `CCOC(=O)[C@]1(c2ccccc2)N=C(c2ccc(OC)cc2)N(Cc2ccccc2)[C@@H]1c1ccc(NCc2ccccc2)cc1` [TCH-165, reference compound], the “A53T α-synuclein remaining” value ([2]; 10 μM, 16 h) was 52% and 40%, the α-synuclein remaining (purified 20S proteasome [7]; 5 μM compound) was 60% and the α-synuclein remaining (purified 20S proteasome [7]; 15 μM compound) was 40%.

With `O=C(CCn1c2ccccc2c2ccc(Cl)cc21)N(c1ccc(F)cc1)c1ccc(F)cc1` [Compound 3, 3-(2-chloro-9H-carbazol-9-yl)-N,N-bis(4-fluorophenyl)propanamide] the “EC200 (concentration at which degradation rate is enhanced 2-fold, 200%)” value [1] was 0.9 µM and the α-synuclein remaining (purified 20S proteasome [7]; 15 μM compound) was 33%.

`O=C(CCn1c2ccccc2c2ccccc21)N(c1ccc(F)cc1)c1ccc(F)cc1` [Compound 1, 3-(9H-carbazol-9-yl)-N,N-bis(4-fluorophenyl)propanamide] was tested, and the p25α remaining (p25α in PC12 cells) was 40%, the α-synuclein remaining [2] was 55% and the “decrease of A53T α-synuclein” value ([2]; 1 μM, 16 h) was 67%. The “A53T α-synuclein remaining” value ([2]; 1 μM, 16 h) was 64%, the “A53T α-synuclein remaining” value ([2]; 15 μM, 16 h) was 21% and the “p25α remaining compared to DMSO treated samples” value (purified 20S proteasome [4]) was 29%. For the same compound, the proteasome activity remaining [5] was 29%, the “reduction of p25α” value (p25α in HEK-293T cells) was 45% and the “EC200 (concentration at which degradation rate is enhanced 2-fold, 200%)” value [1] was 1.6 µM. The “A53T α-synuclein remaining” value [6] was 16%, the α-synuclein remaining (purified 20S proteasome [7]; 5 μM compound) was 45% and the α-synuclein remaining (purified 20S proteasome [7]; 15 μM compound) was 28%. The levels of ubiquitin [3] was “didn’t impact the levels of ubiquitin significantly”.

`CN(C)CCC(=O)N(c1ccc(F)cc1)c1ccc(F)cc1` [Compound 19, 3-(dimethylamino)-N,N-bis(4-fluorophenyl)propanamide] was tested, and the “p25α remaining compared to DMSO treated samples” value (purified 20S proteasome [4]) was “didn’t show significant impact on the rate of p25α degradation”, the “reduction of p25α” value (p25α in HEK-293T cells) was “didn’t impact the levels of p25α” and the levels of ubiquitin [3] was “didn’t impact the levels of ubiquitin significantly”.
